# Publication PMC5701662 (Bioorganic & medicinal chemistry letters, 2017)
# Entries after “also recorded” stand apart in the source; their conditions may differ.
# Columns and labels:
# SMN2 expression [1] = experiment: SMN2-luciferase reporter assay; type: cell-based; settings: for activity in the luciferase reporter assay (in words): SAR statements in the text
# Procedure, shortened: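 Reporter cells carrying the SMN2-luciferase construct were exposed to test compound at 0.1–50 μM, with DMSO (0.1%) controls. Luciferase signal gave dose-response curves, from which EC50 and percent maximum increase in SMN2 expression were taken. Values are mean ± S.E.M.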
# aqueous solubility = type: physicochemical
# [2] = stability in mouse microsomes; type: in vitro ADME
# [3] = tested on: SMN1-luciferase construct; experiment: SMN1-luciferase construct expression; type: cell-based
# [4] = tested on: SMN-luciferase reporter transcripts; experiment: qRT-PCR analysis of SMN-luciferase reporter transcripts; type: cell-based; settings: 24 hours required for full activation
# SMNΔ7 mice = experiment: preliminary efficacy study in SMNΔ7 mice; type: in vivo, mouse; settings: 20 mg/kg i.p. once daily from PND 2, compared to vehicle
# SMN2 expression [5] = settings: hit compounds from high-throughput screening; cited from earlier work
Structure (SMILES),activity in the luciferase reporter assay (in words) (SMN2 expression [1]),EC50 (SMN2 expression [1]) [µM],further results
COc1ccc2c(c1OC)C(c1cc(Br)ccc1F)CC(=O)N2 (centres unmarked) [5a],complete loss of activity,–,–
COc1cc2c(c(OC)c1)C(c1cc(Br)ccc1F)CC(=O)N2 (centres unmarked) [5b],complete loss of activity,–,–
COc1cc2c(c(OC)c1OC)C(c1ccccc1F)CC(=O)N2 (centres unmarked) [5c],complete loss in activity,> 50,–
COc1cc2c(c(OC)c1OC)C(c1cccc(Br)c1)CC(=O)N2 (centres unmarked) [5d],complete loss in activity,> 50,–
COc1cc2c(c(OC)c1OC)C(c1cc(F)ccc1F)CC(=O)N2 (centres unmarked) [5f],not active,> 50,–
COc1cc2c(c(OC)c1OC)C(c1cc(C#N)ccc1F)CC(=O)N2 (centres unmarked) [5g],not active,> 50,–
COc1cc2c(c(OC)c1OC)C(c1cc([N+](=O)[O-])ccc1F)CC(=O)N2 (centres unmarked) [5h],not active,> 50,–
COc1cc2c(c(OC)c1OC)C(c1cc(C(N)=O)ccc1F)CC(=O)N2 (centres unmarked) [5i],not active,> 50,–
COc1cc2c(c(OC)c1OC)C(c1cccc(Cl)c1Cl)CC(=O)N2 (centres unmarked) [5j],inactive,> 50,–
COc1cc2c(c(OC)c1OC)C(c1ccc(Cl)cc1Cl)CC(=O)N2 (centres unmarked) [5k],inactive,> 50,–
COc1cc2c(c(OC)c1OC)C(c1ccc(F)c(F)c1)CC(=O)N2 (centres unmarked) [5l],inactive,> 50,–
COc1cc2c(c(OC)c1OC)C(c1ccc(Cl)c(Cl)c1)CC(=O)N2 (centres unmarked) [5m],inactive,> 50,–
COc1cc2c(c(OC)c1OC)C(c1cc(Br)ccc1F)CC(=O)N2C (centres unmarked) [6a],inactive,–,–
COc1cc2c(c(OC)c1OC)C(c1cc(Br)ccc1F)C(C)C(=O)N2 (centres unmarked) [6b],inactive,–,–
COc1cc2c(c(OC)c1OC)C(c1cc(Cl)ccc1F)NC(=O)N2 (centres unmarked) [9a],improved potency and efficacy; also recorded: very promising activity,–,SMN-luciferase protein expression from the SMN2-luciferase construct (SMN2 expression [1]; secondary characterisation): increased SMN-luciferase protein expression; aqueous solubility (in words) (aqueous solubility): improved aqueous solubility; stability in mouse microsomes (in words) [2]: promising stability; SMN-luciferase protein expression from the SMN1-luciferase construct [3]: increased SMN-luciferase protein expression; amount of exon 7 included transcripts [4]: corresponding increase; amount of total SMN-luciferase reporter transcripts [4]: increased; ability to right themselves (SMNΔ7 mice): increase in the ability to right themselves
COc1cc2c(c(OC)c1OC)C(c1ccccc1F)N(C)C(=O)N2 (centres unmarked) [9b],"less active; also recorded: partial, but not a complete, loss in activity",10,Emax (SMN2 expression [1]; read-out: percent maximum increase in SMN2 expression): 100%
CCCN1C(=O)Nc2cc(OC)c(OC)c(OC)c2C1c1cccc(Cl)c1 (centres unmarked) [9c],"inactive; also recorded: partial, but not a complete, loss in activity",–,–
COc1cc2c(c(OC)c1OC)C(c1cccc(F)c1)NC(=O)N2 (centres unmarked) [9d],retained some activity,–,–
COc1cc2c(c(OC)c1OC)C(c1ccc(F)cc1)NC(=O)N2 (centres unmarked) [9e],retained some activity,–,–

Structure (SMILES),activity in the luciferase reporter assay (in words) (SMN2 expression [1]),EC50 (SMN2 expression [1]) [µM],further results
COc1cc2c(c(OC)c1OC)C(c1ccccc1Cl)NC(=O)N2 (centres unmarked) [9f],–,> 50,–
COc1cc2c(c(OC)c1OC)C(c1ccc(Cl)cc1)NC(=O)N2 (centres unmarked) [9g],retained some activity,–,–
COc1ccccc1C1NC(=O)Nc2cc(OC)c(OC)c(OC)c21 (centres unmarked) [9h],–,> 50,–
COc1ccc(C2NC(=O)Nc3cc(OC)c(OC)c(OC)c32)cc1 (centres unmarked) [9j],–,> 50,–
COc1cc2c(c(OC)c1OC)C(c1cc(-c3ccccc3)ccc1F)NC(=O)N2 (centres unmarked) [9l],inactive,> 50,–
COc1cc2c(c(OC)c1OC)C(c1cc(C#N)ccc1F)NC(=O)N2 (centres unmarked) [9m],inactive,> 50,–
COc1cc2c(c(OC)c1OC)C(c1cc(F)ccc1F)NC(=O)N2 (centres unmarked) [9n],less active,–,–
COc1ccc(F)c(C2NC(=O)Nc3cc(OC)c(OC)c(OC)c32)c1 (centres unmarked) [9o],inactive,> 50,–
COc1cc2c(c(OC)c1OC)C(c1ccc(Cl)cc1F)NC(=O)N2 (centres unmarked) [9p],tolerated,–,–
COc1cc(Cl)ccc1C1NC(=O)Nc2cc(OC)c(OC)c(OC)c21 (centres unmarked) [9q],activity was restored,–,–
COc1ccc(Cl)cc1C1NC(=O)Nc2cc(OC)c(OC)c(OC)c21 (centres unmarked) [9r],activity was restored,–,–
CC(C)c1cc(C(=O)Nc2ccc(F)c(Cl)c2)no1 [compound 1],–,–,increase in expression of SMN2 (SMN2 expression [5]): 2 fold
COc1cc2c(c(OC)c1OC)C(c1cc(Br)ccc1F)CC(=O)N2 (centres unmarked) [compound 2],–,–,increase in expression of SMN2 (SMN2 expression [5]): 2 fold
COc1cc2[nH]c(=O)nc(-c3cc(Cl)ccc3F)c2c(OC)c1OC [compound 13],inactive,–,–
COc1cc2c(c(OC)c1OC)C(c1cc(Cl)ccc1F)=NCC(=O)N2 [compound 14],"retained potency similar to the lead 2, although its efficacy was reduced",–,–
COc1cc2c(c(OC)c1OC)C(c1cc(Cl)ccc1F)OC(=O)N2 (centres unmarked) [compound 16],encouraging activity,–,–
COc1cc2c(c(OC)c1OC)C(c1cc(Cl)ccc1F)OCC(=O)N2 (centres unmarked) [compound 19],improved potency and efficacy,–,aqueous solubility (in words) (aqueous solubility): improved aqueous solubility; stability in mouse microsomes (in words) [2]: poor
COc1cc2c(c(OC)c1OC)C(c1cc(Cl)ccc1F)OCC(=O)N2C (centres unmarked) [compound 21],not tolerated,–,–
COc1cc2c(c(OC)c1OC)C(C)(c1cc(Cl)ccc1F)OCC(=O)N2 (centres unmarked) [compound 23],not tolerated,–,–
